Measured values: ChEMBL document CHEMBL1131239, “Orally active benzamide antipsychotic agents with affinity for dopamine D2, serotonin 5-HT1A, and adrenergic alpha1 receptors” (J Med Chem, 1998)

Experiments:
[1] = biological target: T1, Adrenergic receptor alpha-1 (Rattus norvegicus, UniProt P15823+P23944+P43140); assay: Binding affinity against Alpha-1 adrenergic receptor from rat cerebral cortex; assay type: tissue-based
T1 sequence (P15823 whole entry): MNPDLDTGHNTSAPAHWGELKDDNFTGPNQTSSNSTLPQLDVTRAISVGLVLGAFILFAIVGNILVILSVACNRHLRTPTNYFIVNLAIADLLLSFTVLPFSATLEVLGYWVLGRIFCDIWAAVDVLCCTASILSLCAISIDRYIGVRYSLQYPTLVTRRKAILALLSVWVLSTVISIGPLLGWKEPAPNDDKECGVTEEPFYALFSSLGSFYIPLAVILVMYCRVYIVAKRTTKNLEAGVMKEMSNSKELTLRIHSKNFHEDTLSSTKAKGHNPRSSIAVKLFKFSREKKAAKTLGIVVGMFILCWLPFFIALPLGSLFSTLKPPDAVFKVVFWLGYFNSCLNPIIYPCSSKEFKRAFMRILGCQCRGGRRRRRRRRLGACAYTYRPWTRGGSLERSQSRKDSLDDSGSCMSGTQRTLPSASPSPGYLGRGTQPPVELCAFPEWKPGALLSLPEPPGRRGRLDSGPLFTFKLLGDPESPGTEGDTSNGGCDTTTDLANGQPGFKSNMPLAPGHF
T1 sequence (P23944 whole entry): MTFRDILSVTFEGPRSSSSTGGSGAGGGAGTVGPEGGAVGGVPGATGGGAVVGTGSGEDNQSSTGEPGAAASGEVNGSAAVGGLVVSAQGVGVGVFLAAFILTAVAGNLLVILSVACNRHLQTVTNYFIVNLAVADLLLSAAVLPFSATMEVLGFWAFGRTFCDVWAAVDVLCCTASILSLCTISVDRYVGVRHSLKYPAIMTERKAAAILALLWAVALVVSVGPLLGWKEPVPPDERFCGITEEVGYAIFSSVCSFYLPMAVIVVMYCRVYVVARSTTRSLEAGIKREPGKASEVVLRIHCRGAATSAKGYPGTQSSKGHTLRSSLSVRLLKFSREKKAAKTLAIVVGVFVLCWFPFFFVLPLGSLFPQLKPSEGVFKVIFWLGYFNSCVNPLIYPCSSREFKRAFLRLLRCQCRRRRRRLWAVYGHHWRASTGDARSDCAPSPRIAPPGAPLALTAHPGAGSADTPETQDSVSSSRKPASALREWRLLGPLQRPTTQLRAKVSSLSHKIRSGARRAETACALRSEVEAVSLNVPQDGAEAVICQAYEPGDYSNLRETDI
T1 sequence (P43140 whole entry): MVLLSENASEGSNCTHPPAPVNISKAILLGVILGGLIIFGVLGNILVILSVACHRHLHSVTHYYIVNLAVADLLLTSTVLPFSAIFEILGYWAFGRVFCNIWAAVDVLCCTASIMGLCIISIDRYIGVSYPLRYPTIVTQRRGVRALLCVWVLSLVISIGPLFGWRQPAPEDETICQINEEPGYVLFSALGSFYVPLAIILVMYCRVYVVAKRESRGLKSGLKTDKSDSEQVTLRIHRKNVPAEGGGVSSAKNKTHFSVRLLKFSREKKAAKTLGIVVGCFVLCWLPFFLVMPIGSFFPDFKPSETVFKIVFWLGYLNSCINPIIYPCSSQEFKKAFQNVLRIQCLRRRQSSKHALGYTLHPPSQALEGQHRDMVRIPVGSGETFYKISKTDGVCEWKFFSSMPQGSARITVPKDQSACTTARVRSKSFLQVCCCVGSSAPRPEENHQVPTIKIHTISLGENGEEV

[2] = biological target: T2, 5-hydroxytryptamine receptor 1A (Rattus norvegicus, UniProt P19327); assay: Compound was evaluated for its binding affinity against 5-hydroxytryptamine 1A receptor from rat cerebral cortex; assay type: tissue-based
T2 sequence (P19327 whole entry): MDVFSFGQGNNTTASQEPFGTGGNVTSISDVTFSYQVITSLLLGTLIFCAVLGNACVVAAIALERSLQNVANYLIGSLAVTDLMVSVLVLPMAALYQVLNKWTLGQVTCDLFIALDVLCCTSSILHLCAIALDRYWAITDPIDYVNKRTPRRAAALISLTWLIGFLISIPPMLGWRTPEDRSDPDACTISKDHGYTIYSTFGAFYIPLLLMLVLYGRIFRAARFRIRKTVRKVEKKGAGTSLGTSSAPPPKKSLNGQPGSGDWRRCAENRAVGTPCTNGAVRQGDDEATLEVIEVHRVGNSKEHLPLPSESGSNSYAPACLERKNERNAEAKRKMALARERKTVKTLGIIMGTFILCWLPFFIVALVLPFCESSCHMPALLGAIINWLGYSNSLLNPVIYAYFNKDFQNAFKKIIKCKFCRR

Rattus norvegicus [3] = assay: compound was tested for antipsychotic activity by conditioned avoidance response(CAR) assay in rats with a pretreatment period of 30 min upon intra peritoneal administration at a concentration of 15 mg/kg.; assay type: functional
Rattus norvegicus [4] = assay: compound was tested for antipsychotic activity by conditioned avoidance response(CAR) assay in rats with a pretreatment period of 30 min upon intra peritoneal administration at a concentration of 1 mg/kg.; assay type: functional
Outline: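 Trained rats (N = 4) were run in 1-h sessions on two consecutive days, with the experimenter blind to drug and dose. Fed rats had food and water until placed in the test chambers. Fasted rats had no food overnight before the experiment.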

Rattus norvegicus [5] = assay: compound was tested for antipsychotic activity by conditioned avoidance response(CAR) assay in rats with a pretreatment period of 30 min upon intra peritoneal administration at a concentration of 5 mg/kg.; assay type: functional
Outline: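 Rat conditioned avoidance test modified from Martin et al. Trained rats (N = 4) were run in 1-h sessions on two consecutive days. Fed animals had food and water until placed in the test chambers. Dosing was ip with 30 min pretreatment, and activity was expressed as percent inhibition at the stated dose.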

Rattus norvegicus [6] = assay: compound was tested for antipsychotic activity by conditioned avoidance response(CAR) assay in rats with a pretreatment period of 60 min upon peroral administration at a concentration of 20 mg/kg.; assay type: functional; details: route oral
Rattus norvegicus [7] = assay: Percent catalepsy in male Spargue-Dawley rat at pretreatment time 240 mins and when administered ip at dose 50 mg/kg; assay type: functional; details: route intraperitoneal
Outline: (§1)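 Catalepsy in rats, groups of five per drug treatment, scored blind to drug and dose. Each session included a saline or vehicle negative control and a haloperidol 2 mg/kg positive control. Deaths during the experiment were recorded in the catalepsy column as number dead out of five.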

Rattus norvegicus [8] = assay: Percent catalepsy in male Spargue-Dawley rat at pretreatment time 60 mins and when administered ip at dose 50 mg/kg; assay type: functional; details: route intraperitoneal; outline: as §1

| SMILES | Ki [1] [nM] | Ki [2] [nM] | inhibition in vivo at 15 mg/kg (Rattus norvegicus [3]) [%] | inhibition in vivo at 1 mg/kg (Rattus norvegicus [4]) [%] | inhibition in vivo at 5 mg/kg (Rattus norvegicus [5]) [%] | inhibition in vivo at 20 mg/kg (Rattus norvegicus [6]) [%] | Catalepsy (Rattus norvegicus [7]) [%] | Catalepsy (Rattus norvegicus [8]) [%] |
| --- | --- | --- | --- | --- | --- | --- | --- | --- |
| O=C(c1cccc(CN2CCN(c3ccc(Cl)cc3)CC2)c1)N1CCCCC1 | 486 | 121 | -4.7 |  |  |  |  |  |
| N#Cc1ccccc1N1CCN(Cc2cccc(C(=O)N3CCCCC3)c2)CC1 | 19 | 2.5 |  | -5.3 | -73.9 | -5.4 |  |  |
| O=C(c1cccc(CN2CCN(c3cccc([N+](=O)[O-])c3)CC2)c1)N1CCCCC1 | > 1000 | 24 | -77.7 |  | -1.3 |  |  |  |
| O=C(c1cccc(CN2CCN(c3ccccc3F)CC2)c1)N1CCCCC1 | 27 | 16 | -84.3 |  |  |  |  |  |
| O=C(c1cccc(CN2CCN(CCO)CC2)c1)N1CCCCCC1 | > 1000 |  |  |  | -2.1 |  |  |  |
| O=C(c1cccc(CN2CCN(c3ncccn3)CC2)c1)N1CCCCC1 |  | 12 | -6.8 |  | -17.9 |  |  |  |
| CC(C)Oc1ccccc1N1CCN(Cc2cccc(C(=O)N3CCC3)c2)CC1 | 1.2 | 3.4 | -87 |  |  |  |  |  |
| CC(C)Oc1ccccc1N1CCN(Cc2cccc(C(N)=O)c2)CC1 | 11.4 | 18 |  | -3 | -88.5 | -1.1 |  |  |
| CC(C)Oc1ccccc1C1(O)CCN(Cc2cccc(C(=O)N3CCCCC3)c2)CC1 | 110 | > 1000 |  |  | 0.9 |  |  |  |
| O=C(c1cccc(CN2CCN(c3ccc4ccoc4c3)CC2)c1)N1CCCCC1 | 13 | 0.21 |  |  | -82.4 |  |  |  |
| COCCN1CCN(Cc2cccc(C(=O)N3CCCCCC3)c2)CC1 | > 1000 |  |  |  |  |  |  |  |
| CCCCN(CCCC)C(=O)c1cccc(CN2CCN(c3ccccc3OC(C)C)CC2)c1 | 3.3 | 0.8 | -5.6 |  |  |  |  |  |
| CC(C)Oc1cc(F)ccc1N1CCN(Cc2cccc(C(=O)N3CCCCC3)c2)CC1 | 6 | 4.2 |  | -22.6 | -82.6 |  | 50 | 45.2 |
| CCCc1ccccc1N1CCN(Cc2cccc(C(=O)N3CCCCC3)c2)CC1 | 16 | 9.1 | -0.7 |  |  |  |  |  |
| CC(C)Oc1ccccc1N1CCN(Cc2cccc(C(=O)NC3CCCCC3)c2)CC1 | 3.4 | 4.1 | -86.2 |  | -17.6 |  |  |  |
| O=C(c1cccc(CN2CCN(c3ccccc3C(F)(F)F)CC2)c1)N1CCCCC1 | 3.3 | 0.8 | -59.7 |  | -5.5 |  |  |  |
| CC(C)Oc1ccccc1N1CCN(Cc2cccc(C(=S)N3CCCCC3)c2)CC1 | 2.3 | 1.1 |  |  | -71.6 |  |  |  |
| CN1CCN(Cc2cccc(C(=O)N3CCCCC3)c2)CC1 | > 1000 |  | 0.4 |  |  |  |  |  |
| O=C(c1cccc(CN2CCN(c3cccc4ccccc34)CC2)c1)N1CCCCC1 | 57 | 1.8 | -18.8 |  |  |  |  |  |
| O=C(c1cccc(CN2CCN(c3ccccc3)CC2)c1)N1CCCCC1 | 44 | 7.2 | -82.1 |  | -2.2 |  |  |  |
| CC(C)Oc1ccccc1N1CCN(Cc2cccc(C(=O)N(C)C3CCCCC3)c2)CC1 | 1.2 | 1.2 |  | -9.3 | -98.9 |  | 58.1 | 0 |
| CC(C)Oc1ccccc1N1CCN(Cc2cccc(C(=O)Nc3ccc(F)cc3)c2)CC1 | 11 | 11 | -2.5 |  |  |  |  |  |
| CCN1CCCC1CNC(=O)c1cccc(CN2CCN(c3ccccc3OC(C)C)CC2)c1 (stereo not drawn) | 486 | 121 | -74.9 |  | -19.4 |  |  |  |
| CC(C)Oc1ccccc1N1CCN(Cc2cccc(C(=O)N3CCOCC3)c2)CC1 | 29 | 3.2 |  | -94.5 | -95.4 | -96.2 |  |  |
| O=C(c1cccc(CN2CCN(c3cccc(C(F)(F)F)c3)CC2)c1)N1CCCCC1 | 562 | 2.3 | -71.6 |  | -3.7 |  |  |  |
| O=C(c1cccc(CN2CCN(c3ccccc3Cl)CC2)c1)N1CCCCC1 | 16 | 8.2 | -68.6 |  | -67.9 |  |  |  |
